The record followed here is ChEMBL document CHEMBL1806481, “Synthesis and anti-inflammatory activity of novel biscoumarin-chalcone hybrids” (Bioorg Med Chem Lett, 2011).

Data set [1] is described as follows: Antioxidant activity assessed as inhibition non-enzymatic reactants generated hydroxyl radical production at 100 ug/ml after 90 mins by spectrophotometry. In kind it is functional.
Data set [2] in a line: Antioxidant activity assessed as inhibition microsomal lipid peroxidation at 100 ug/ml by thiobarbituric acid test. In kind it is functional. Conditions: Microsome.
Data set [3] concerns Rattus norvegicus. In words: Antiinflammatory activity in albino rat assessed as inhibition of carrageenin-induced paw oedema at 100 mg/kg, po after 3 hrs by plethysmographic analysis relative to control. The data set is classed as functional. In outline:
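Rats received 100 mg/kg po. Oedema was induced by subplantar injection of 0.1 ml of 1% carrageenin into one hind paw. Paw volume was measured plethysmographically immediately after the injection and at 3 h. The volume difference gave the oedema, and percent inhibition was calculated against the control group. Ibuprofen was the reference at an equivalent dose.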
On the technique in general: Carrageenan injected into the paw causes an acute inflammation.

Data set [4] can be described thus: Antiinflammatory activity in whole blood assessed as inhibition of LPS-induced TNFalpha production at 200 ug/ml. The data set is classed as functional.
Data set [5] can be described thus: Antiinflammatory activity in whole blood assessed as inhibition of LPS-induced TNFalpha production at 400 ug/ml. In kind it is functional.
Data set [6] is described as follows: Antiinflammatory activity in whole blood assessed as inhibition of LPS-induced TNFalpha production. The data set is classed as functional, tissue-based.
Data set [7] in a line: Antioxidant activity assessed as inhibition of xanthine-xanthine oxidase generated superoxide anion radical production assessed as formazone formation at 200 ug/ml after 30 mins by spectrophotometric analysis. The data set is classed as functional. The procedure, abridged: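 Superoxide generation was run with and without compound at 200 µg/mL. Fractions were sonicated in phosphate buffer, and mixtures were incubated at 37 °C for 30 min. The reaction was stopped with glacial acetic acid, and formazone formed was measured spectrophotometrically. Allopurinol was the standard, and values are mean SD of six.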

Data set [8] is described as follows: Antioxidant activity assessed as inhibition non-enzymatic reactants generated hydroxyl radical production at 200 ug/ml after 90 mins by spectrophotometry. In kind it is functional. The procedure, abridged: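 Hydroxyl radicals were generated non-enzymatically from deoxyribose (2.8 mM), FeSO4·7H2O (2 mM), sodium ascorbate (2.0 mM) and H2O2 (2.8 mM) in 50 mM KH2PO4 buffer, pH 7.4. Final volume was 2.5 mL, with or without test compound at 200 µg/mL. Mixtures were incubated at 37 °C for 90 min, MDA formed was measured, and mannitol was the standard. Values are mean SD of six.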

The nature of data set [9]: Antioxidant activity assessed as inhibition microsomal lipid peroxidation at 200 ug/ml by thiobarbituric acid test. The data set is classed as functional. The settings on record: Microsome. In outline:
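Microsomal lipid peroxidation was measured with compound at 200 µg/mL and read as nmol MDA formed per mg protein. α-Tocopherol at 100 µg/mL was the standard. Values are mean SD of six.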

Data set [10] can be described thus: Toxicity in albino rat assessed as survival at 100 mg/kg, po. The data set is classed as organism-based. Set-up: dose 100 mg/kg, route oral. The settings on record: in vivo, read-out: Activity. In outline:
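Albino rats were dosed orally in the carrageenin hind-paw oedema study. Survival was recorded, and animals were examined macroscopically and by autopsy.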

The subject of data set [11] is Rattus norvegicus. In words: Toxicity in albino rat at 100 mg/kg, po by autopsy. In kind it is organism-based. Details: dose 100 mg/kg, route oral. The settings on record: in vivo.
The subject of data set [12] is Rattus norvegicus. As to the kind of experiment: Toxicity in albino rat at 100 mg/kg, po by macroscopic analysis. Conditions: in vivo.
Data set [13] in a line: Antioxidant activity assessed as inhibition of xanthine-xanthine oxidase generated superoxide anion radical production assessed as formazone formation at 20 ug/ml after 30 mins by spectrophotometric analysis. In kind it is functional. In outline: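 Reaction mixtures in phosphate buffer incubated at 37 °C for 30 min, then stopped with 0.5 mL glacial acetic acid. Superoxide quantified as formazone formed (nmol/min), read spectrophotometrically. Mean SD of six values.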

As a reminder, the inhibition is the relative decrease from the control value, in per cent. One may read the inhibition in vivo as the relative decrease from the control value, in per cent.

SMILES strings stand for the structures. Active and inactive are the calls of the source. No cut-off for these calls is given here.

With `OC[C@@H](O)[C@@H](O)[C@H](O)[C@H](O)CO`, the inhibition in data set [1] amounted to 40%.
As to `Cc1c(C)c2c(c(C)c1O)CC[C@@](C)(CCC[C@H](C)CCC[C@H](C)CCCC(C)C)O2`, the inhibition in data set [2] came to 41%.
On to `CC(=O)c1cc2cc(/C=C/C(=O)c3ccc(C)cc3)c3c(ccc4c(C)cc(=O)oc43)c2oc1=O`, for which the inhibition in vivo at 100 mg/kg in the data set with Rattus norvegicus [3] came to 29%. In addition, the inhibition at 200 µg/mL in data set [4] turned out to be 33%. Also, the inhibition at 400 µg/mL in data set [5] stood at 47%. Besides, the inhibition entry in data set [6] was “Dose-dependent effect”.
For the compound `CCOC(=O)c1cc2cc(/C=C/C(=O)c3ccc(C)cc3)c3c(ccc4c(C)cc(=O)oc43)c2oc1=O`, the inhibition result with Rattus norvegicus [3] was “inactive”.
As for `COC(=O)c1cc2cc(/C=C/C(=O)c3ccccc3)c3c(ccc4c(C)cc(=O)oc43)c2oc1=O`, the inhibition in [7] is 29%; in data set [8] it was 27%; in data set [9], 23%; in data set [6], “Dose-dependent effect”. Moreover, the inhibition in vivo at 100 mg/kg in the data set on Rattus norvegicus [3] worked out at 33%. Moreover, in data set [4], the inhibition at 200 µg/mL worked out at 4%. Moreover, the inhibition at 400 µg/mL in data set [5] turned out to be 21%.
For the compound `CCOC(=O)c1cc2cc(/C=C/C(=O)c3cccs3)c3c(ccc4c(C)cc(=O)oc43)c2oc1=O`, the inhibition is 24% in data set [7], 26% in data set [8] and 27% in [9]. Moreover, in the data set on Rattus norvegicus [3], the inhibition in vivo at 100 mg/kg was determined as 8.77%. In addition, the survival in data set [10] was determined as 80%. The Activity entry with Rattus norvegicus [11] and with Rattus norvegicus [12] was “Non-toxic” throughout.
In the case of `Oc1ncnc2[nH]ncc12`, in data set [13], the inhibition is 42%.
Regarding `CCOC(=O)c1cc2cc(/C=C/C(=O)c3ccccc3)c3c(ccc4c(C)cc(=O)oc43)c2oc1=O`, the inhibition result in the data set on Rattus norvegicus [3] is “inactive”.
Consider `COC(=O)c1cc2cc(/C=C/C(=O)c3cccs3)c3c(ccc4c(C)cc(=O)oc43)c2oc1=O`, for which, in the data set on Rattus norvegicus [3], the inhibition in vivo at 100 mg/kg was found to be 3.5%. The survival in data set [10] was 80%. The Activity entry in the data set on Rattus norvegicus [11] and in the data set on Rattus norvegicus [12] was “Non-toxic” in each case.
In the case of `COC(=O)c1cc2cc(/C=C/C(=O)c3ccc(C)cc3)c3c(ccc4c(C)cc(=O)oc43)c2oc1=O`, the inhibition entry with Rattus norvegicus [3] was “inactive”.
Same read-out and setting: in the case of `COC(=O)c1cc2cc(/C=C/C(=O)c3ccco3)c3c(ccc4c(C)cc(=O)oc43)c2oc1=O` it was “inactive”.
Regarding `CCOC(=O)c1cc2cc(/C=C/C(=O)c3ccco3)c3c(ccc4c(C)cc(=O)oc43)c2oc1=O`, the inhibition was found to be 30% in [7], 21% in data set [8] and 24% in [9]. Moreover, the inhibition in vivo at 100 mg/kg with Rattus norvegicus [3] came to 13%. Further, in data set [10], the survival worked out at 80%. Also, the Activity entry with Rattus norvegicus [11] and in the data set on Rattus norvegicus [12] was “Non-toxic” throughout.
`CC(C)Cc1ccc(C(C)C(=O)O)cc1` (stereo unspecified) [IBUPROFEN]: the inhibition in vivo at 100 mg/kg with Rattus norvegicus [3] amounted to 59.5%.
For the compound `CC(=O)c1cc2cc(/C=C/C(=O)c3ccco3)c3c(ccc4c(C)cc(=O)oc43)c2oc1=O`, the inhibition in vivo at 100 mg/kg in the data set with Rattus norvegicus [3] turned out to be 26%. Besides, in [4], the inhibition at 200 µg/mL is 25%. Besides, in data set [5], the inhibition at 400 µg/mL is 43%. Also, the inhibition result in [6] is “Dose-dependent effect”.
